From publication PMC4873422 (Molecular cancer therapeutics, 2016) come the findings set out here.

What all share (type): cell-based, human
One test concerns CAF19 cells. As to the kind of experiment: Monolayer proliferation assay. The conditions noted are these: CAFs (CAF19), 72 h. The essentials:
(§1)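 Monolayers were grown in DMEM with 10% serum at 37 °C, 5% CO2. Seeding was Pa03C tumor cells 2,000–3,000/well, EGFP-expressing CAF19 fibroblasts 4,000/well, or tumor plus CAFs at a 2:1 ratio. Test compound was added 24 h after seeding, and viability was read 72 h later. Dose-response data are Avg+SE, n=3–4. The 50% value came from a linear-regression fit at 50% survival.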

For test [1], the system named is p-STAT3 (Y705) in Pa03C cells. As to the kind of experiment: Immunoblot of p-STAT3. The conditions noted are these: 10 μM, 4 hr pre-treatment, IL-6 25 ng/mL 15 min.
The next test deals with Pa03C cells. Briefly: Monolayer proliferation assay. The conditions noted are these: tumor cells (Pa03C), 72 h. In short, it runs like this: as §1
The next test relates to Pa03C + CAF19 co-culture. As to the kind of experiment: Monolayer proliferation assay. The following applies: 2:1 tumor:CAF co-culture, 72 h. The essentials: as §1
The test system of another test is Panc10.05 cells. As to the kind of experiment: Cell viability / proliferation screen. The following applies: 72 h, Avg ± SE, n=4–5. The essentials: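 Panc10.05 patient-derived PDAC cells (STR-verified) were grown in DMEM with 10% serum at 37 °C, 5% CO2. Monolayers were seeded at 2,000–3,000 cells/well, and test compound was added 24 h after seeding. MTS tetrazolium read-out was taken 72 h later. Data from 4–5 repeats were pooled, and ED50 was taken from a linear-regression fit where percent survival equalled 50%.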

Usually IC50 stands for the concentration needed to halve the response being measured.

`CN(CC(=O)N(Cc1ccc(C2CCCCC2)cc1)c1ccc(C(=O)O)c(O)c1)S(=O)(=O)c1c(F)c(F)c(F)c(F)c1F` [BP-1-102]: the IC50 turned out to be 15.2 ± 2.7 µM in the test on CAF19 cells, 19.1 ± 0.9 µM with Pa03C cells and 16.4 ± 0.6 µM in the test with Pa03C + CAF19 co-culture. The “phosphorylation of STAT3 at Y705” value in test [1] is given as “inhibited phosphorylation of STAT3 at Y705”.

`CN(CC(=O)N(Cc1ccc(C2CCCCC2)cc1)c1ccc(C(=O)O)cc1)S(=O)(=O)c1c(F)c(F)c(F)c(F)c1F` [SH-4-54] yielded an ED50 in the test with Panc10.05 cells of 8.7 ± 1.9 µM. Besides, the values for the IC50 in the test on CAF19 cells, with Pa03C cells and in the test on Pa03C + CAF19 co-culture were 7.6 ± 0.9 µM, 9.2 ± 1.7 µM and 11.8 ± 1.1 µM, respectively. Moreover, the “phosphorylation of STAT3 at Y705” value in test [1] is reported as “inhibited phosphorylation of STAT3 at Y705”.
